Assay results gathered from unrelated publications.
Protocols differ between the studies behind these lines. pIC50, pKi: −log10 of the molar value.
Target: 5-hydroxytryptamine receptor 2A (HTR2A, Homo sapiens, UniProt P28223)

Cc1nc2n(c(=O)c1CCN(C)CCc1c[nH]c3cc(F)ccc13)CCCC2 — pKi (ligand displacement; radioligand; cell membranes): 7.59
COc1ccccc1N1CCN(CCN(C(=O)C2CCCCC2)c2ccccn2)CC1 — pKi (ligand displacement; radioligand; cell membranes): 6.48
NCCc1c[nH]c2ccc(F)cc12 — pKi (ligand displacement; radioligand): 5.41
COc1cc2c3c(c1OC)-c1ccccc1C[C@H]3N(C)CC2 — pKi (ligand displacement; radioligand; cell membranes): 6.82
CCCCCNC(=N)N/N=C/c1c[nH]c2ccc(OC)cc12 — pIC50 (cell-free assay): 6.90
COc1cc2c3c(c1OC)-c1cc4c(cc1CC3N(C)CC2)OCO4 (centres unmarked) — Kb (calcium signal; antagonist): 830 nM
C[C@H](N)Cn1ccc2cc(F)c(Cl)cc21 — pKi (ligand displacement; radioligand; cell membranes): 7.88
COc1cc2c3c(c1OC)-c1ccccc1CC3NCC2 (centres unmarked) — pKi (ligand displacement; radioligand; cell membranes): 6.03
c1ccc2c(C3CCNCC3)noc2c1 — pKi (ligand displacement; radioligand; cell membranes): 6.57
CN(C)CCc1c[nH]c2ccccc12 — pKi (cell-free assay): 5.82
CN(C)[C@@H]1Cc2ccccc2[C@@H](c2ccccc2)C1 (relative stereo) — Kb (inositol phosphate; antagonist): 460 nM
OC(c1ccc(F)cc1)C(F)(F)CCN1CCC(O)(c2ccc(Cl)cc2)CC1 (racemic) — pKi (cell-free assay; radioligand): 6.00
Cc1[nH]c2ccccc2c1CCN — pKi (ligand displacement; radioligand): 5.11
CC[C@H](C)[C@H](NC(=O)[C@H](CCCNC(=N)N)NC(=O)[C@H](CC(C)C)NC(=O)[C@@H](N)Cc1ccccc1)C(=O)N[C@@H](CCCNC(=N)N)C(=O)N1CCC[C@H]1C(=O)N[C@@H](CCCCN)C(=O)O — pKi (cell-free assay; radioligand): < 5.00
